Results: ChEMBL document CHEMBL1126568, “Nucleosides and nucleotides. 122. 2'-C-cyano-2'-deoxy-1-beta-D-arabinofuranosylcytosine and its derivatives. A new class of nucleoside with a broad antitumor spectrum” (J Med Chem, 1993)

Experiments:
Type in all cases: functional
Mus musculus [1] = experiment: Weight change in M5076 mouse reticulum cell sarcoma after administration at 125 mg/kg orally; conditions: route oral
In short: (§1)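 Female BDF₁ mice with subcutaneous axillary M5076 (10⁶ cells), oral dosing on days 1, 4, 7, 10, 13 and 16 in saline or 5% DMA/0.5% CMC. Body weight change (g) = mean weight on day 20 minus mean weight on day 1.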

Mus musculus [2] = experiment: Percent inhibition against M5076 mouse reticulum cell sarcoma after administration at 62.5 mg/kg orally on day 20; conditions: M5076, 480 h, route oral
In short: (§2)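 M5076 cells (10⁶ viable, counted by Trypan blue exclusion) implanted subcutaneously into the axillary region of female BDF₁ mice. Drug given orally on days 1, 4, 7, 10, 13 and 16 after inoculation, in saline or in 5% dimethylacetamide/0.5% carboxymethyl cellulose. Six mice per group (three at 400 mg/kg); untreated controls, nine mice. Tumor volume = 0.5 × length × width²; inhibition (%) = (1 − Vt/Vc) × 100 on day 20.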

Mus musculus [3] = experiment: Percent inhibition against M5076 mouse reticulum cell sarcoma after administration at 750 mg/kg orally on day 20; conditions: M5076, 480 h, route oral; in short: as §2
Mus musculus [4] = experiment: Tested for 60-day survivors after administration at 750 mg/kg orally in M5076 mouse reticulum cell sarcoma; conditions: route oral
In short: (§3)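 Female BD2F1 mice were implanted s.c. with 1 × 10^6 M5076 cells and dosed orally on days 1, 4, 7, 10, 13 and 16. Vehicle was saline or 5% DMA in 0.5% CMC. Groups had six mice (three at 400 mg/kg), with nine untreated controls. The number of mice alive at 60 days was counted.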

Mus musculus [5] = experiment: Percent treated was determined after administration at 62.5 mg/kg orally; conditions: route oral
In short: (§4)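 Female BDF₁ mice bearing subcutaneous M5076 (10⁶ cells, axillary). Oral dosing in saline or 5% DMA/0.5% CMC on days 1, 4, 7, 10, 13 and 16. Groups of six (three at 400 mg/kg), nine untreated controls. T/C (%) = median survival day of treated/median survival day of untreated controls × 100; 60-day survivors also recorded.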

Mus musculus [6] = experiment: Weight change in M5076 mouse reticulum cell sarcoma after administration at 750 mg/kg orally; conditions: route oral; in short: as §1
Mus musculus [7] = experiment: Weight change in M5076 mouse reticulum cell sarcoma after administration at 62.5 mg/kg orally; conditions: route oral; in short: as §1
Mus musculus [8] = experiment: Percent inhibition against M5076 mouse reticulum cell sarcoma after administration at 250 mg/kg orally on day 20; conditions: M5076, 480 h, route oral; in short: as §2
Mus musculus [9] = experiment: Percent treated was determined after administration at 750 mg/kg orally; conditions: route oral; in short: as §4
Mus musculus [10] = experiment: Percent inhibition against M5076 mouse reticulum cell sarcoma after administration at 125 mg/kg orally on day 20; conditions: M5076, 480 h, route oral; in short: as §2
Mus musculus [11] = experiment: Tested for 60-day survivors after administration at 62.5 mg/kg orally in M5076 mouse reticulum cell sarcoma; conditions: route oral; in short: as §3
Mus musculus [12] = experiment: Tested for 60-day survivors after administration at 500 mg/kg orally in M5076 mouse reticulum cell sarcoma; conditions: route oral; in short: as §3
Mus musculus [13] = experiment: Tested for 60-day survivors after administration at 250 mg/kg orally in M5076 mouse reticulum cell sarcoma; conditions: route oral; in short: as §3
Mus musculus [14] = experiment: Percent treated was determined after administration at 125 mg/kg orally; conditions: route oral; in short: as §4
Mus musculus [15] = experiment: Weight change in M5076 mouse reticulum cell sarcoma after administration at 500 mg/kg orally; conditions: route oral; in short: as §1
Mus musculus [16] = experiment: Weight change in M5076 mouse reticulum cell sarcoma after administration at 250 mg/kg orally; conditions: route oral; in short: as §1
Mus musculus [17] = experiment: Tested for 60-day survivors after administration at 125 mg/kg orally in M5076 mouse reticulum cell sarcoma; conditions: route oral; in short: as §3
Mus musculus [18] = experiment: Percent treated was determined after administration at 500 mg/kg orally; conditions: route oral; in short: as §4
Mus musculus [19] = experiment: Percent inhibition against M5076 mouse reticulum cell sarcoma after administration at 500 mg/kg orally on day 20; conditions: M5076, 480 h, route oral; in short: as §2
Mus musculus [20] = experiment: Percent treated was determined after administration at 250 mg/kg orally; conditions: route oral; in short: as §4

C[C@H]1O[C@@H](n2cc(F)c(=O)[nH]c2=O)[C@H](O)[C@@H]1O [DOXIFLURIDINE]
Weight change (Mus musculus [1]): 1.8 g
inhibition in vivo at 62.5 mg/kg (Mus musculus [2]): 8%
inhibition in vivo at 750 mg/kg (Mus musculus [3]): 50%
Survivors (Mus musculus [4]): 0
T/C (Mus musculus [5]): 88%
Weight change (Mus musculus [6]): 0.8 g
Weight change (Mus musculus [7]): 2.8 g
inhibition in vivo at 250 mg/kg (Mus musculus [8]): 15%
T/C (Mus musculus [9]): 92%
inhibition in vivo at 125 mg/kg (Mus musculus [10]): 18%
Survivors (Mus musculus [11]): 0
Survivors (Mus musculus [12]): 0
Survivors (Mus musculus [13]): 0
T/C (Mus musculus [14]): 98%
Weight change (Mus musculus [15]): 2.5 g
Weight change (Mus musculus [16]): 2 g
Survivors (Mus musculus [17]): 0
T/C (Mus musculus [18]): 104%
inhibition in vivo at 500 mg/kg (Mus musculus [19]): 19%
T/C (Mus musculus [20]): 86%
